Laboratory results as given in ChEMBL document CHEMBL1132450, “New natural sesquiterpenes as modulators of daunomycin resistance in a multidrug-resistant Leishmania tropica line” (1999).

Legend:
Leishmania tropica [1] = experiment: The compound was tested for growth inhibition against Wild type parasites, at a concentration of 30 uM.; format: functional
Summary of the method: (§1)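 Wild-type L. tropica LRC clone, obtained by agar plating. Cultured at 28 °C in modified RPMI 1640 with 20% heat-inactivated fetal bovine serum. Growth sensitivity to the sesquiterpene was assessed.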

Leishmania tropica [2] = experiment: The compound was tested for growth inhibition against DNM-R150 (Leishmania tropica) parasites, at a concentration of 30 uM.; format: functional
Summary of the method: (§2)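 Multidrug-resistant L. tropica DNM-R150 line, kept under continuous 150 µM daunomycin and overexpressing a Pgp-like transporter. Parasites were grown at 28 °C in modified RPMI 1640 with 20% heat-inactivated fetal bovine serum and tested for growth sensitivity to the sesquiterpene.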

Leishmania tropica [3] = experiment: The compound was tested for growth inhibition against Wild type parasites, at a concentration of 15 uM.; format: functional; summary of the method: as §1
[4] = The compound was tested for binding activity against nucleotide-binding domain 2, with quenching at 50 uM
Summary of the method: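 Recombinant Leishmania Pgp-like transporter NBD2, expressed in E. coli M15 [pREP4] and affinity-purified, at 0.2–0.5 µM final in pH 8.5 potassium phosphate buffer with 1 M NaCl, glycerol, HECAMEG and 10 mM imidazole, 25 °C. Sesquiterpene in DMSO (≤2% final) titrated in. Intrinsic fluorescence read at 300–350 nm emission (288 nm excitation), corrected for inner-filter and dilution. Quenching at 50 µM was read graphically from the curve.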

Leishmania tropica [5] = experiment: The compound was tested for growth inhibition against DNM-R150 (Leishmania tropica) parasites, at a concentration of 15 uM.; format: functional; summary of the method: as §2
Leishmania tropica [6] = experiment: The compound was tested for growth inhibition against DNM-R150 (Leishmania tropica) parasites, at a concentration of 15 uM; format: functional; summary of the method: as §2
Leishmania tropica [7] = experiment: The compound was tested for growth inhibition against Wild type parasites, at a concentration of 15 uM; format: functional; summary of the method: as §1
Leishmania tropica [8] = experiment: The compound was tested for growth inhibition against DNM-R150 (Leishmania tropica) parasites, at a concentration of 30 uM; format: functional; summary of the method: as §2
Leishmania tropica [9] = experiment: The compound was tested for growth inhibition against Wild type parasites, at a concentration of 30 uM; format: functional; summary of the method: as §1

Quenching [4] | Structure (SMILES) | Growth inhibition (Leishmania tropica [1]) | Growth inhibition (Leishmania tropica [2]) | Growth inhibition (Leishmania tropica [3]) | Growth inhibition (Leishmania tropica [5]) | Growth inhibition (Leishmania tropica [6]) | Growth inhibition (Leishmania tropica [7]) | Growth inhibition (Leishmania tropica [8]) | Growth inhibition (Leishmania tropica [9])
22.8% | CCC(C)C(=O)OC[C@]12[C@H](OC(=O)c3ccccc3)[C@@H](OC(C)=O)[C@@H]3[C@@H](OC(C)=O)[C@]1(OC3(C)C)[C@@](C)(O)C[C@H](OC(C)=O)[C@@H]2OC(C)=O (some centres undefined) | 9.5% | 86.1% | 4.9% | 40.9% |  |  |  | 
34.3% | CCC(C)C(=O)OC[C@@]12[C@@H](OC(C)=O)CC[C@](C)(O)[C@]13OC(C)(C)[C@H]([C@@H](OC(=O)c1cccnc1)[C@@H]2OC(=O)c1ccccc1)[C@H]3OC(C)=O (some centres undefined) |  |  |  |  | 92.9% | 6.9% | 96.1% | 13.8%
27.5% | CCC(C)C(=O)OC[C@]12[C@H](OC(=O)c3ccccc3)[C@@H](OC(=O)C(C)CC)[C@@H]3[C@@H](O)[C@]1(OC3(C)C)[C@@](C)(O)C[C@H](O)[C@@H]2OC(C)=O (some centres undefined) |  |  |  |  | 83.1% | 5.3% | 92.6% | 4%
27% | CC(=O)OC[C@@]12[C@@H](OC(C)=O)CC[C@](C)(O)[C@]13OC(C)(C)[C@H]([C@H](OC(C)=O)[C@H]2OC(=O)c1ccccc1)[C@H]3OC(C)=O | 16.9% | 49.8% | 13.5% | 16.3% |  |  |  | 
 | CCC(C)C(=O)OC[C@]12[C@H](OC(=O)c3ccccc3)[C@@H](OC(C)=O)[C@@H]3[C@@H](OC(C)=O)[C@]1(OC3(C)C)[C@@](C)(O)C[C@H](O)[C@@H]2OC(=O)c1ccccc1 (some centres undefined) |  |  |  |  | 77.8% | 25.5% | 95.4% | 62.9%
31.1% | CCC(C)C(=O)OC[C@]12[C@H](OC(=O)c3ccccc3)[C@@H](OC(C)=O)[C@@H]3[C@@H](O)[C@]1(OC3(C)C)[C@@](C)(O)C[C@H](OC(=O)c1cccnc1)[C@@H]2O (some centres undefined) |  |  |  |  | 20.8% | 9.3% | 88.3% | 8.4%
31.8% | CCC(C)C(=O)OC[C@]12[C@@H](OC(=O)c3ccccc3)[C@H](OC(=O)c3cccnc3)[C@@H]3[C@@H](OC(C)=O)[C@]1(OC3(C)C)[C@@](C)(O)C[C@H](OC(C)=O)[C@@H]2OC(C)=O (some centres undefined) | 6.2% | 82.5% | 7.5% | 32.3% |  |  |  | 
31.4% | CCC(C)C(=O)OC[C@]12[C@H](OC(=O)c3ccccc3)[C@@H](OC(C)=O)[C@@H]3[C@@H](O)[C@]1(OC3(C)C)[C@@](C)(O)C[C@H](O)[C@@H]2OC(=O)c1ccccc1 (some centres undefined) |  |  |  |  | 90.5% | 9.8% | 96% | 30%
30.8% | CCC(C)C(=O)OC[C@]12[C@H](OC(=O)c3ccccc3)[C@@H](OC(C)=O)[C@@H]3[C@@H](O)[C@]1(OC3(C)C)[C@@](C)(O)C[C@H](OC(C)=O)[C@@H]2OC(C)=O (some centres undefined) | 11.1% | 91.7% | 7.5% | 26.8% |  |  |  | 
